SUMO1-SIM PPI – modulators of SUMO1 protein-protein interactions, primary screen, biochemical, uHTS. SUMO1 binding to a labelled peptide, TR-FRET, 1 h. inhibition, % at 20 µM. hit rate 0.33% among 360,000; in the data active = inhibition above about 37%
Target sequence (P63165 whole entry, looked up): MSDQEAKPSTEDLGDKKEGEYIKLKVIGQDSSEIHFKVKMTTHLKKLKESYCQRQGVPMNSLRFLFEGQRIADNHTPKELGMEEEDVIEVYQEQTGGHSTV
DNMT1 inh – human DNMT1 methyltransferase inhibitors, primary screen, biochemical, molecular beacon, fluorescence, HinP1I cleavage, uHTS | inhibition (reported as % activation of signal), % at 10 µM | DNA (cytosine-5)-methyltransferase 1 (Homo sapiens), P26358 | hit rate 0.83% among 360,000 | AID 588458, 2011; in the data active = inhibition above about 50%
CSN deneddyl inh – inhibitors of CSN-mediated cullin deneddylation, primary screen, biochemical, fluorescence polarization, uHTS; COP9 signalosome complex subunit 5 (Homo sapiens), Q92905; Purified CSN, SCF-Nedd8-OG deneddylation; inhibition, % at 12.5 µM; hit rate 0.38% among 360,000; AID 651999, 2013;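 active = pattern-corrected inhibition above about 35%, with an unprinted fluorescence ratio check between 0.5 and 1.5, limit read from the data, passing the limit was not always enough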
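Material: purified human Csn5 enzyme expressed in HEK293T cells / Medium: Tris buffer pH 7.5, NaCl, DTT, Tween-20, trehalose, ovalbumin / Compound dosing: 12.5 µM single point / Schedule: 90 min incubation of compound, enzyme and substrate at room temperature / Signal: fluorescence polarization of the substrate / Control set: no-enzyme wells high, enzyme-with-substrate wells low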
LMPTP block – LMPTP phosphatase inhibitors, primary screen, biochemical, fluorescence intensity, uHTS; Low molecular weight phosphotyrosine protein phosphatase (Homo sapiens), P24666; recombinant LMPTP-A, OMFP fluorogenic substrate; inhibition, % at 20 µM; hit rate 0.22% among 360,000;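 active = compounds that cut the enzyme signal by at least half of the control window in the single-dose screen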
Target sequence (P24666 whole entry, looked up): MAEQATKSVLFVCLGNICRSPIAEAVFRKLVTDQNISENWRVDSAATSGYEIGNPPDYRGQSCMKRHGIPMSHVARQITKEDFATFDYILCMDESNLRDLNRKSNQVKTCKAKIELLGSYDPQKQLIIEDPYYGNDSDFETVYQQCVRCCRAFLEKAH
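Test system – LMPTP-A enzyme · Amount – LMPTP-A at 0.625 nM final in the reaction · Buffer or medium – Bis-Tris pH 6.0, DTT, detergent · Reagent – OMFP 400 µM · Doses – single 20 µM dose · Schedule – reaction 50 min, room temperature, dark · Detection – fluorescence intensity of OMFP turnover product · Evaluation – percent inhibition versus substrate-only and uninhibited controls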
Scp-1 inhibitor – Scp-1 phosphatase inhibitors, primary screen, biochemical, colorimetric, uHTS. Carboxy-terminal domain RNA polymerase II polypeptide A small phosphatase 1 (Homo …. inhibition, % at 20 µM. hit rate 0.88% among 340,000. Recombinant Scp1, phosphopeptide, malachite green phosphate absorbance;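 active = inhibition above about 50% at 20 µM, limit read from the data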
Target sequence (Q9GZU7 76-261 limits assumed): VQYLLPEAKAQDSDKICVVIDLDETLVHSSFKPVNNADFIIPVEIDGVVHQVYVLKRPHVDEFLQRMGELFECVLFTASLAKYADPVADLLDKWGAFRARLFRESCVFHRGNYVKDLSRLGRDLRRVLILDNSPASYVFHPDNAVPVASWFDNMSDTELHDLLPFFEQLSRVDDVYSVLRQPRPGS
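Test system: SCP-1 catalytic domain; Buffer or medium: Acidic Tris acetate buffer with magnesium and detergent; Also added: Phosphorylated 17-residue peptide substrate; Compound: single 20 µM dose, 1% DMSO; Schedule: enzyme reaction 45 min at room temperature, colour 5 min, stabilisation 30 min; Signal: Phosphate-binding colour reagent, absorbance read at 630 nm.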
STEP block – STEP phosphatase inhibitors, primary screen, biochemical, fluorescence intensity, uHTS; Tyrosine-protein phosphatase non-receptor type 5 (Homo sapiens), P54829; recombinant STEP, OMFP fluorogenic substrate; inhibition, % at 20 µM; hit rate 0.25% among 360,000; AID 588621, 2011;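 active = inhibition at 20 µM, scaled per plate between control wells, above about 37%, limit read from the data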
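material = STEP tyrosine phosphatase | reagent = fluorogenic phosphatase substrate OMFP at 25 µM final | doses = single compound dose of 20 µM, 1% DMSO final | schedule = 20 min reaction, room temperature, in the dark | measured by = fluorescence, 480/540 nm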
Beacon interf DR – spectral interference with molecular beacon fluorescence, dose response, artefact control for DNMT1 inhibitor project, biochemical, fluorescent molecular beacon. shares compounds with DNMT1 inh. spectral interference counter-screen. IC50, µM. 200 tested, under 10 active
DNMT1 inh conf – DNMT1 methyltransferase inhibitor retest, confirmation, biochemical, molecular beacon, fluorescence, single concentration | shares compounds with DNMT1 inh | DNMT1 molecular beacon HinP1I cleavage | inhibition, % at 10 µM | hit rate 8% among 2,300 | AID 602385, 2012;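 active = average inhibition of at least 30% in the single-concentration confirmation test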
Beacon interf – counter-screen for DNMT1 inhibitors: spectral interference; DNMT1 molecular beacon spectral interference counterscreen, fluorescence 485/520; shares compounds with DNMT1 inh; hit rate 1% among 2,300; activation (fluorescence interference), % at 10 µM;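 active = activation of at least 30% at 10 µM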;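 note: DNMT1 catalytic domain with a HinP1I cleavage step and a FAM/dabcyl DNA beacon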
STEP conf – STEP phosphatase inhibitor hit confirmation, biochemical, fluorescence intensity, single concentration | shares compounds with STEP block | recombinant STEP, OMFP fluorogenic substrate | inhibition, % at 20 µM | hit rate 32% among 520 | AID 623866, 2012
CSN deneddyl val – Csn5 deneddylation inhibitors, confirmation, biochemical, fluorescence polarization, single concentration, SCF-Nedd8OG substrate; AID 720654, 2013; Csn5 deneddylation of SCF-Nedd8OG, 90 min; shares compounds with CSN deneddyl inh; inhibition, % at 16.6 µM; hit rate 62% among 540; in the data active = inhibition above about 50%
MMP-2 counter – MMP-2 protease inhibition counter-screen, confirmation, counter-screen for CSN deneddylation inhibitor project, biochemical, fluorescence, single concentration; shares compounds with CSN deneddyl inh; recombinant MMP-2, FRET substrate fluorescence, 60 min; inhibition, % at 16.6 µM; hit rate 33% among 540; AID 720655, 2013;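 active = corrected plate-normalized z-score of 5 or more, or -5 or less, or inhibition of 15% or more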
Thrombin cntr – counter-screen for CSN deneddylation inhibitors: bovine thrombin inhibition | shares compounds with CSN deneddyl inh | bovine thrombin cleavage of Ub4-pepOG, fluorescence polarization | inhibition, % at 16.6 µM | hit rate 49% among 540;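 active = inhibition at or above a set limit, with a fluorescence interference ratio between 0.5 and a set maximum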
Numbers stand for hits; . = inactive; / = no result shown. Shown are actives, neighbours in structure and some others; about 2% of the full set was active somewhere. Unless noted, the rule behind the calls is not given here.

SMILES | SUMO1-SIM PPI | DNMT1 inh | CSN deneddyl inh | LMPTP block | Scp-1 inhibitor | STEP block | DNMT1 inh conf | Beacon interf | CSN deneddyl val | MMP-2 counter | Thrombin cntr | others
CCOc1cc(/C=C\c2nc(O)c([N+](=O)[O-])c(=O)[nH]2)ccc1OC(C)C | . | . | . | . | . | . | / | / | / | / | /
O=C(COc1ccc(Cl)cc1Cl)Nc1ccc(C(=O)Nc2ccccc2C(=O)O)cc1 | 41 | 84 | 52 | . | . | . | . | . | 75 | 20 | .
Cc1cc(C)cc(OCC(O)CN2CC(C)OC(C)C2)c1 (stereo not drawn) | . | . | . | . | . | . | / | / | / | / | /
O=C(CCN1C(=O)/C(=C/c2ccco2)SC1=S)Nc1ccc(C(=O)O)c(O)c1 | 47 | 81 | 52 | . | 65 | 48 | . | . | 73 | . | .
C[C@@H](NC(=O)c1ncn2c1c(=O)[nH]c1ccc(Br)cc12)c1ccccc1 | . | 93 | . | 58 | / | 50 | . | . | / | / | / | STEP conf=.
NC(N)=NCCCS(=O)(=O)Nc1ccc(Nc2c3ccccc3nc3cc([N+](=O)[O-])ccc23)cc1 | . | 67 | . | 63 | . | 48 | 72 | . | / | / | / | Beacon interf DR=.;STEP conf=.
CCCCOc1ccc(C2/C(=C(\O)c3ccc4c(c3)OCCO4)C(=O)C(=O)N2CCCN2CCOCC2)cc1 (stereo not drawn) | . | . | . | . | . | . | / | / | / | / | /
O=c1c2c3nc4ccccc4nc3n(-c3ccc4c(c3)OCCO4)c2ncn1C1CCCC1 | . | 72 | . | . | 85 | 51 | . | . | / | / | / | STEP conf=.
O=C(N/N=C/c1cc(Br)c(Br)o1)c1ccc2c(c1)OCCO2 | . | 72 | 40 | . | 84 | . | . | . | 66 | . | .
O=C(O)CCCCCN1C(=O)/C(=C/c2cn(-c3ccccc3)nc2-c2cccs2)SC1=S | 59 | 83 | 92 | . | . | . | 46 | . | 82 | . | 22 | Beacon interf DR=81
CN(C)c1ccc2cc(S(=O)(=O)O)cc(O)c2c1 | . | 63 | 35 | . | 67 | . | . | . | 75 | . | .
Cc1ccccc1/C=N/Nc1nc2ccccc2[nH]1 | . | . | . | . | . | . | / | / | / | / | /
COc1ccc(CN2CCN(c3ccccc3OC)CC2)cc1OC | . | 67 | . | . | . | 91 | . | . | / | / | / | STEP conf=.
O=C(CSc1n[nH]c(=O)[nH]c1=O)Nc1cccc(S(=O)(=O)N2CCOCC2)c1 | . | . | . | . | . | . | / | / | / | / | /
O=C1NC(=S)S/C1=C1\Sc2ccccc2N1CCCS(=O)(=O)O | . | . | . | . | . | . | / | / | / | / | /
CCn1c(/C=C/Nc2ccccc2)[n+](CC)c2ccc(Cl)cc21 | . | . | . | . | . | . | / | / | / | / | /
O=C(O)c1cc(-c2ccc(/C=C3\NC(=O)N(c4ccc(Cl)cc4)C3=O)o2)ccc1Cl | . | 99 | 40 | . | 74 | . | . | . | . | 18 | .
CC(=O)Nc1cc(-c2nn(C)c(=O)c3ccccc23)ccc1N1CCOCC1 | . | . | . | . | . | . | / | / | / | / | /
O=C(CCN1C(=O)/C(=C\c2ccco2)SC1=S)Nc1ccc(C(=O)O)c(O)c1 | 66 | 91 | 57 | . | 80 | 43 | . | . | 72 | . | .
Cc1cnc(NS(=O)(=O)c2ccc(N)cc2)nc1-c1ccccc1O | . | . | . | . | / | . | / | / | / | / | /
O=C(O)c1ccc(N/N=C/C=C/c2ccc([N+](=O)[O-])o2)cc1 | . | 72 | 45 | . | 58 | 43 | . | . | . | . | .
C=CCSC1=N/C(=C\C=C\c2ccco2)C(=O)S1 | . | 97 | 57 | . | 53 | . | . | . | 68 | 30 | .
O=C(COC(=O)c1ccc(S(=O)(=O)NCc2ccco2)cc1)NCc1ccccc1 | . | . | . | . | . | . | / | / | / | / | /
Cc1cc(Cl)c2cc3ccccc3cc2n1 | . | . | . | . | . | . | / | / | / | / | /
O=C(c1cc(-c2cccc(Cl)c2)nc2ccccc12)N1CCN(c2ccccn2)CC1 | . | . | . | . | . | . | / | / | / | / | /
SMILES | SUMO1-SIM PPI | DNMT1 inh | CSN deneddyl inh | LMPTP block | Scp-1 inhibitor | STEP block | DNMT1 inh conf | Beacon interf | CSN deneddyl val | MMP-2 counter | Thrombin cntr | others
Cc1ccc(-n2cccc2/C=C2\C(=N)N3N=C(c4ccco4)SC3=NC2=O)cc1 | 104 | 87 | 61 | . | 97 | 63 | . | . | . | 19 | .
C[C@@H](NC(=O)[C@@H]1Cc2ccccc2CN1C(=O)OC(C)(C)C)C(=O)NC1CCCC1 | . | . | . | . | . | . | / | / | / | / | /
CC(=O)NN1C(=O)/C(=C/c2ccc(Br)o2)SC1=S | . | 88 | 51 | . | . | . | . | . | 96 | 19 | 34
Cc1ccc(N=Cc2cc(Cc3ccccc3Cl)cc([N+](=O)[O-])c2O)c(O)c1 | . | . | . | . | . | . | / | / | / | / | /
O=C(NC1CCCC1)c1nc(-c2c(F)cccc2F)oc1-c1ccccc1 | . | / | . | . | / | / | / | / | / | / | /
O=c1c2ccccc2nc2sc(Nc3cccc(Cl)c3)nn12 | . | 107 | . | 72 | . | 70 | . | . | / | / | / | STEP conf=.
